Format in all cases: functional
Conditions in all cases: read-out: DIZ

Experiment [1] relates to Escherichia coli. Nature of the experiment: Antimicrobial activity against Escherichia coli at 0.5 mg/ml by well plate method. The procedure, abridged: (§1)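 Agar well-plate diffusion against E. coli, B. subtilis and P. aeruginosa. Test compounds dissolved in DMSO at 1 and 0.5 mg/mL and placed in wells. Streptomycin was the reference drug. Read-out is the zone of inhibition.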

The subject of experiment [2] is Pseudomonas aeruginosa. The experiment can be described thus: Antimicrobial activity against Pseudomonas aeruginosa at 1 mg/ml by well plate method. The procedure, abridged: as §1
For experiment [3], the system named is Aspergillus flavus. Nature of the experiment: Antimicrobial activity against Aspergillus flavus at 1 mg/ml by well plate method. The gist of the method: (§2)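 Fungal well-plate diffusion against Candida albicans, Aspergillus flavus and Chrysosporium keratinophilum. Compounds in DMSO at 1 and 0.5 mg/mL, with fluconazole as the reference drug. Activity scored as the zone of inhibition.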

For experiment [4], the system named is Aspergillus flavus. The experiment can be described thus: Antimicrobial activity against Aspergillus flavus at 0.5 mg/ml by well plate method. The gist of the method:
as §2

Experiment [5] deals with Candida albicans. Nature of the experiment: Antimicrobial activity against Candida albicans at 0.5 mg/ml by well plate method. The procedure, abridged:
as §2

Experiment [6] relates to Chrysosporium keratinophilum. Nature of the experiment: Antimicrobial activity against Chrysosporium keratinophilum at 1 mg/ml by well plate method. The procedure, abridged:
as §2

Experiment [7] relates to Candida albicans. Nature of the experiment: Antimicrobial activity against Candida albicans at 1 mg/ml by well plate method. The gist of the method:
as §2

The subject of experiment [8] is Bacillus subtilis. The experiment can be described thus: Antimicrobial activity against Bacillus subtilis at 0.5 mg/ml by well plate method. The gist of the method: as §1
In experiment [9] the test system is Escherichia coli. The experiment can be described thus: Antimicrobial activity against Escherichia coli at 1 mg/ml by well plate method. The procedure, abridged:
as §1

Experiment [10] deals with Bacillus subtilis. Nature of the experiment: Antimicrobial activity against Bacillus subtilis at 1 mg/ml by well plate method. The procedure, abridged:
as §1

The subject of experiment [11] is Chrysosporium keratinophilum. Nature of the experiment: Antimicrobial activity against Chrysosporium keratinophilum at 0.5 mg/ml by well plate method. The procedure, abridged:
as §2

Experiment [12] has as its system Pseudomonas aeruginosa. The experiment can be described thus: Antimicrobial activity against Pseudomonas aeruginosa at 0.5 mg/ml by well plate method. The gist of the method: as §1

Molecules are shown by their SMILES.

Regarding `CCN(CC)c1ccc(-c2nn3cc(-c4ccc(OC)cc4)nc3s2)cc1[N+](=O)[O-]`, the zone of inhibition at 500 µg/mL with Escherichia coli [1] came to 4 mm; in the experiment with Aspergillus flavus [4], 3 mm; in the experiment with Candida albicans [5], 5 mm; in the experiment on Bacillus subtilis [8], 3 mm; in experiment [11], 3 mm; with Pseudomonas aeruginosa [12] it was 1 mm. Also, the zone of inhibition at 1000 µg/mL was determined as 3 mm in the experiment with Pseudomonas aeruginosa [2]; 5 mm with Aspergillus flavus [3]; 5 mm in [6]; 6 mm in the experiment with Candida albicans [7]; 6 mm with Escherichia coli [9]; 5 mm in the experiment on Bacillus subtilis [10].
With `COc1ccc(-c2cn3nc(-c4ccc(N(C)C)c([N+](=O)[O-])c4)sc3n2)cc1`, the zone of inhibition at 500 µg/mL with Escherichia coli [1] worked out at 3 mm; with Aspergillus flavus [4], 2 mm; with Candida albicans [5], 3 mm; in the experiment on Bacillus subtilis [8], 2 mm; in experiment [11], 2 mm; with Pseudomonas aeruginosa [12], 4 mm. Further, the zone of inhibition at 1000 µg/mL with Pseudomonas aeruginosa [2] came out at 6 mm; in the experiment with Aspergillus flavus [3], 4 mm; in experiment [6], 4 mm; in the experiment with Candida albicans [7], 5 mm; with Escherichia coli [9] it was 4 mm; with Bacillus subtilis [10], 3 mm.
Turning to `CC(C)(C)C(=O)Nc1nnc(-c2ccc(N3CCCC3)c([N+](=O)[O-])c2)s1`, the zone of inhibition at 500 µg/mL with Escherichia coli [1] came out at 3 mm; in the experiment with Aspergillus flavus [4], 4 mm; in the experiment on Candida albicans [5] it was 5 mm; in the experiment on Bacillus subtilis [8], 1 mm; in [11], 3 mm; in the experiment on Pseudomonas aeruginosa [12] it was 4 mm. Also, the zone of inhibition at 1000 µg/mL in the experiment on Pseudomonas aeruginosa [2] stood at 6 mm; with Aspergillus flavus [3] it was 6 mm; in experiment [6], 5 mm; with Candida albicans [7] it was 6 mm; in the experiment on Escherichia coli [9] it was 5 mm; with Bacillus subtilis [10] it was 3 mm.

For the origin of these results see ChEMBL document CHEMBL3097999, “Synthesis and biological evaluation of novel substituted 1,3,4-thiadiazole and 2,6-di aryl substituted imidazo [2,1-b] [1,3,4] thiadiazole derivatives” (2014).
